Screening data: PubChem BioAssay, several laboratories
HSV augment: enhancers of HSV replication in host cells, fold increase, host cell viability | HSV replication augmentation in cells | maximum fold increase | 220,000 compounds, 0.005% hits | AID 1956, 2009; in the data active = maximum fold increase above about 1.5; inconclusive = no clear call, values can overlap the other calls; tested in PC3 cells
Dynein cargo inh: inhibitors of GR-EGFP nuclear translocation, primary screen, dynein cargo transport inhibitor project, imaging, high-content, 3617.4 mouse cells | 220,000 compounds, 0.47% hits | z-score, hits read low | AID 1381, 2008 | test concentration mostly 20 µM; stimulated with dexamethasone, 1 µM; hits give low values;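 active = plate z-score of nuclear minus cytoplasmic receptor signal below a set negative limit, without overly bright fluorescence or cell loss, cut at about -3.5 in these data, passing the limit was not always enough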;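 note: z-score of nuclear minus cytoplasmic ring GR-EGFP intensity difference per well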
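Buffer or medium: tet-free medium with charcoal-stripped serum / Also added: dexamethasone agonist, 1.0 µM final, for 30 min / Timing: induction 48 h, compound 1 h, agonist 30 min / Measured by: high-content fluorescence imaging after fixation / Read-out: nuclear-to-cytoplasmic GR-EGFP distribution per well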
bCat nuc transl: modulators of beta-catenin nuclear translocation, primary screen, imaging, HeLa cells, immunofluorescence, high-content | nuclear translocation activity, % at 5 µM | 190,000 compounds, 0.3% hits;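 active = nuclear translocation activity above 50% at 5 µM, with a well cell count of 50 or more; inconclusive = wells under 50 cells across six images, flagged as toxic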;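 note: per-cell ratio of nuclear to cytoplasmic median beta-catenin stain intensity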
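Signal – beta-catenin immunofluorescence imaging with DAPI · Test system – human HeLa cell line · Dosing – 5 µM primary single dose, 0.1% DMSO, 0.02–20 µM confirmation series · Measure – % activation, nuclear-to-cytoplasmic median beta-catenin signal ratio per cell · Incubation – 24 h compound exposure at 37°C, 5% CO2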
MT stabilize HCS: microtubule stabilizers in HeLa cells, primary screen, imaging, high-content imaging; HeLa tubulin immunostaining HCS, 24 h; share of cells brighter than vehicle mean+2SD; % tubulin-high responders, % at 10 µM; 200,000 compounds, 0.83% hits;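 active = plate Z-score above 3 for both tubulin-high and condensed-nucleus cell shares, with cell loss under 80%, at 10 µM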;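 note: anti alpha tubulin signal scored within the nucleus-defined area of each cell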
Lmaj promast: Leishmania major promastigote growth inhibition, primary screen; Leishmania major promastigotes, resazurin fluorescence viability; inhibition, % at 10 µM; 200,000 compounds, 9% hits; in the data active = inhibition above about 50%;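 note: promastigotes grown with compound for 44 hours at 28 °C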
Hits are given with their value. Most compounds without a hit are left out; they make up all but 8.9% or so of the library.

O=C1CSC(c2cn(-c3ccccc3)nc2-c2ccccc2)N1Cc1ccco1 (centres undefined) was read as HSV augment inactive, Dynein cargo inh inactive, bCat nuc transl inactive, MT stabilize HCS inactive and Lmaj promast inactive.
CCOC(=O)N/N=C/c1c[nH]c2ccccc12 was read as HSV augment inactive, Dynein cargo inh inactive, bCat nuc transl inactive, MT stabilize HCS inactive and Lmaj promast inactive.
For N/C(=N\OC(=O)c1ccc([N+](=O)[O-])cc1)c1cccnc1 the results were HSV augment inactive, Dynein cargo inh inactive, bCat nuc transl inactive, MT stabilize HCS inactive and Lmaj promast inactive.
Screening CC(OC(=O)Cc1c(F)cccc1Cl)C(=O)NCCC1=CCCCC1 (centres undefined) returned HSV augment inactive, Dynein cargo inh inactive, bCat nuc transl inactive, MT stabilize HCS inactive and Lmaj promast 52.
`CN(C)CC/C=C1/c2ccccc2Sc2c(O)cc(Cl)cc21` gave HSV augment inactive, Dynein cargo inh inactive, bCat nuc transl inactive, MT stabilize HCS inactive and Lmaj promast 98.
`Cn1cc(C(=O)N/N=C/c2c(O)ccc3ccccc23)ccc1=O` gave HSV augment inactive, Dynein cargo inh inactive, bCat nuc transl inactive, MT stabilize HCS inactive and Lmaj promast 99.3.
For CCC(C)C(NC(=O)c1ccccc1NC(=O)c1ccccc1)C(=O)N1CCOCC1 (centres undefined) the results were HSV augment inactive, Dynein cargo inh inactive, bCat nuc transl inactive, MT stabilize HCS inactive and Lmaj promast 53.
CC1=CC=CC2=NC(=O)CC(C)(C(=O)N(CC(=O)NC3CCCC3)c3ccccc3C)N12 (centres undefined) was read as HSV augment inactive, Dynein cargo inh inactive, bCat nuc transl inactive, MT stabilize HCS inactive and Lmaj promast 80.
For O=C(NCC(c1cccnc1)N1CCN(c2ccccc2F)CC1)OCc1ccccc1 (centres undefined) the results were HSV augment inactive, Dynein cargo inh inactive, MT stabilize HCS inactive and Lmaj promast 96.
CC(=O)c1ccc(NS(=O)(=O)c2ccc(C)cc2)cc1 was read as HSV augment inactive, Dynein cargo inh inactive, bCat nuc transl inactive, MT stabilize HCS inactive and Lmaj promast inactive.
For CCSc1nnc(NC(=O)Nc2cccc(C)c2)s1 the results were HSV augment inactive, Dynein cargo inh inactive and bCat nuc transl inactive.
`CCOC(=O)N1CCN(CC(O)c2ccccc2)CC1` (centres undefined) gave HSV augment inactive, Dynein cargo inh inactive, bCat nuc transl inactive, MT stabilize HCS inactive and Lmaj promast inactive.
For c1ccc2c(CCNc3ncnc4nc[nH]c34)c[nH]c2c1 the results were HSV augment inactive, Dynein cargo inh inactive, bCat nuc transl inactive, MT stabilize HCS 17.5 and Lmaj promast inactive.
For Cc1ccccc1N1CCN(S(=O)(=O)c2ccccc2)CC1 the results were HSV augment inactive, Dynein cargo inh inactive, bCat nuc transl inactive, MT stabilize HCS inactive and Lmaj promast inactive.
For CC(C)Oc1ccc(CNCCC2(C(C)C)CCOC(C)(C)C2)cc1 (centres undefined) the results were HSV augment inactive, Dynein cargo inh inactive, MT stabilize HCS inactive and Lmaj promast 95.
`O=[N+]([O-])c1cc(S(=O)(=O)Nc2ccccc2)ccc1N1CCN(c2ccc(O)cc2)CC1` gave HSV augment inactive, Dynein cargo inh inactive, bCat nuc transl inactive, MT stabilize HCS inactive and Lmaj promast 79.
`COc1ccc(CNC(=O)CN2C(=O)NC3(CCCCCC3)C2=O)cc1OC` gave HSV augment inactive, Dynein cargo inh inactive, bCat nuc transl inactive, MT stabilize HCS inactive and Lmaj promast inactive.
`N#CC1=C(SCC(=O)NCc2ccccc2)NC(=O)CC1c1ccco1` (centres undefined) gave HSV augment inactive, Dynein cargo inh inactive, bCat nuc transl inactive, MT stabilize HCS inactive and Lmaj promast inactive.
COc1cccc(CNc2nc3ccccc3n2CCN2CCCCC2)c1 was read as HSV augment inactive, Dynein cargo inh inactive, bCat nuc transl inactive, MT stabilize HCS inactive and Lmaj promast inactive.
`CCCOc1ccc2c3c(c(=O)oc2c1OCCC)CCCC3` gave HSV augment inactive, Dynein cargo inh inactive, bCat nuc transl inactive, MT stabilize HCS inactive and Lmaj promast 54.
For Cc1cccc(OCC(=O)Nc2sc3c(c2C#N)CCC3)c1 the results were HSV augment inactive, Dynein cargo inh inactive, bCat nuc transl inactive, MT stabilize HCS inactive and Lmaj promast inactive.
O=C(NCc1ccc(Cl)cc1)c1ccccc1CCc1ccccc1 was read as HSV augment inactive, Dynein cargo inh inactive, bCat nuc transl inactive, MT stabilize HCS inactive and Lmaj promast inactive.
COc1cccc(CNc2nc3ccccc3n2CCN2CCCCC2)c1OC was read as HSV augment inactive, Dynein cargo inh inactive, bCat nuc transl inactive, MT stabilize HCS inactive and Lmaj promast 99.8.
For O=C(NCC(c1cccnc1)N1CCN(c2ccccc2)CC1)OCc1ccccc1 (centres undefined) the results were HSV augment inactive, Dynein cargo inh inactive, bCat nuc transl inactive, MT stabilize HCS inactive and Lmaj promast 96.
For Cn1c(=Nc2ccc(N3CCOCC3)cc2)ccc2ccccc21 the results were HSV augment inactive, Dynein cargo inh inactive, bCat nuc transl inactive, MT stabilize HCS inactive and Lmaj promast inactive.
OC1CCCN(Cc2c3ccccc3cc3ccccc23)C1 (centres undefined) was read as HSV augment inactive, Dynein cargo inh inactive, MT stabilize HCS inactive and Lmaj promast 78.
For OC(CN1CCN(Cc2ccccc2)CC1)Cn1c2ccccc2c2ccccc21 (centres undefined) the results were HSV augment inactive, Dynein cargo inh inactive, bCat nuc transl inactive, MT stabilize HCS inactive and Lmaj promast 81.
For O=C(c1cc2sccc2n1Cc1ccc(F)cc1)N1CCN(c2nc3ccccc3s2)CC1 the results were HSV augment inactive, Dynein cargo inh inactive, bCat nuc transl inactive, MT stabilize HCS inactive and Lmaj promast 84.
`O=C(COc1ccccc1[N+](=O)[O-])c1ccccc1` gave HSV augment inactive, Dynein cargo inh inactive, bCat nuc transl inactive, MT stabilize HCS inactive and Lmaj promast 99.
Screening CCN(CC)S(=O)(=O)c1ccc(N2CCCC2)c(NS(=O)(=O)c2ccccc2)c1 returned HSV augment inactive, Dynein cargo inh inactive, bCat nuc transl inactive, MT stabilize HCS inactive and Lmaj promast 63.
For Cc1c(NC(=O)COC(=O)C23CC4CC(CC(O)(C4)C2)C3)c(=O)n(-c2ccccc2)n1C the results were HSV augment inactive, Dynein cargo inh inactive, bCat nuc transl inactive, MT stabilize HCS inactive and Lmaj promast inactive.
`COc1ccc(/C=C2\NC(=O)C(C=NCc3ccccc3)=C2O)cc1` gave HSV augment inactive, Dynein cargo inh inactive, bCat nuc transl inactive, MT stabilize HCS inactive and Lmaj promast 58.
For COc1ccc(/C=N/n2c(N)nc(-c3ccccc3)c2-c2ccccc2)cc1 the results were HSV augment inactive, Dynein cargo inh inactive, bCat nuc transl inactive, MT stabilize HCS inactive and Lmaj promast 56.6.
For COc1ccc(-c2c(C#N)c(N)nc3c2CCCCCC3)cc1OC the results were HSV augment inactive, Dynein cargo inh inactive, MT stabilize HCS inactive and Lmaj promast inactive.
